From ChEMBL document CHEMBL4842366, “Design, synthesis and structure-activity relationship studies of 4-indole-2-arylaminopyrimidine derivatives as anti-inflammatory agents for acute lung injury” (Eur J Med Chem, 2021)
The source made the active and inactive calls. No cut-off for these calls is given here.

Tests used:
HBE [1] = assay: Antiinflammatory activity in human HBE cells assessed as inhibition of LPS-induced IL-6 production at 5 uM pretreated with compound for 30 mins followed by LPS stimulation and measured after 24 hrs by ELISA; assay type: functional, cell-based; settings: time 1470.0 min
In short: (§1)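 HBE cells were grown in RPMI-1640 with 10% FBS at 37 °C and 5% CO2. Cells were pretreated for 30 min with compound or indomethacin at 5 μM, then stimulated with LPS (100 μg/mL) for 24 h. IL-6 or IL-8 in the medium was measured by ELISA and normalized to total cell protein determined by BCA assay.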

HBE [2] = assay: Antiinflammatory activity in human HBE cells assessed as inhibition of LPS-induced IL-8 production at 5 uM pretreated with compound for 30 mins followed by LPS stimulation and measured after 24 hrs by ELISA; assay type: functional, cell-based; settings: time 1470.0 min; in short: as §1
[3] = Cytotoxicity against human HBE cells assessed as reduction in cell survival at 10 uM by MTT assay; assay type: cell-based
In short: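 HBE cells were seeded at 1 × 10^4 per well in RPMI-1640 with 10% FBS and exposed to compound at 10 μM. Viability was then read by MTT: MTT solution (5 mg/mL) for 4 h at 37 °C in the dark, formazan dissolved in DMSO, and absorbance read at 490 nm.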

[4] = Cytotoxicity against human HBE cells assessed as cell survival rate at 10 uM by MTT assay relative to control; assay type: cell-based; settings: read-out: Survival
In short: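 HBE cells in RPMI-1640 with 10% FBS at 37 °C, 5% CO2, seeded at 1 × 10^4 cells per well. Compounds tested at 10 μM. After treatment, MTT (5 mg/mL) for 4 h at 37 °C in the dark, formazan dissolved in DMSO, absorbance read at 490 nm. Data as mean ± SEM.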

[5] = Antiinflammatory activity in human HBE cells assessed as inhibition of LPS-induced IL-6 production at 5 uM pretreated with compound for 30 mins followed by LPS stimulation and measured after 24 hrs by ELISA relative to control; assay type: functional; settings: 24.5 h, time 1470 min; in short: as §1
[6] = Antiinflammatory activity in human HBE cells assessed as inhibition of LPS-induced IL-8 production at 5 uM pretreated with compound for 30 mins followed by LPS stimulation and measured after 24 hrs by ELISA relative to control; assay type: functional; settings: 24.5 h, time 1470 min; in short: as §1
Mus musculus [7] = assay: Antiinflammatory activity against LPS-induced acute lung injury C57BL/6 mouse model assessed as reduction in IL-1beta mRNA expression in lungs at 20 mg/kg, ip administered for 3 days and on day 4 treated 1 hr before LPS stimulation and measured after 18 hrs by SYBR green dye based RT-qPCR analysis; assay type: functional, organism-based; settings: time 4.0 day
In short: (§2)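 Same LPS lung-injury protocol: n = 6 male C57BL/6 mice per group, 3 days of i.p. saline or compound, then intratracheal LPS (5 mg/kg) 1 h after the day-4 dose, and sacrifice at 18 h. Lung RNA was extracted with TRIZOL for real-time quantitative PCR, with mouse GAPDH primers alongside the target primers. Data are mean ± SEM; Student's t-test.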

Mus musculus [8] = assay: (§3) Antiinflammatory activity against LPS-induced acute lung injury C57BL/6 mouse model assessed as improved alveolar structure in lungs at 20 mg/kg, ip administered for 3 days and on day 4 treated 1 hr before LPS stimulation and measured after 18 hrs by H and E staining based microscopic analysis; assay type: functional, organism-based; settings: time 4.0 day
In short: (§4)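 Male C57BL/6 mice (20–25 g, SPF) in groups of n = 6 were given 0.9% saline or compound i.p. for 3 days. On day 4, LPS (5 mg/kg) was instilled intratracheally 1 h after dosing, and mice were killed 18 h later. Lungs were fixed in 4% paraformaldehyde, paraffin-embedded, cut at 5 μm, H&E-stained and photographed for pathology.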

Mus musculus [9] = assay: Antiinflammatory activity against LPS-induced acute lung injury C57BL/6 mouse model assessed as reduction in total cell count in BALF at 10 to 20 mg/kg, ip administered for 3 days and on day 4 treated 1 hr before LPS stimulation and measured after 18 hrs; assay type: functional, organism-based; settings: dose 10-20 mg/kg, time 4.0 day
In short: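 BALF was collected 18 h after intratracheal LPS (5 mg/kg) in male C57BL/6 mice (n = 6/group) given i.p. saline or compound for 3 days, with LPS 1 h after the day-4 dose. Lavage was done with 3 × 1 mL cold PBS and centrifuged at 800 g, 4 °C, for 10 min. The pellet was washed and resuspended in 10 mL PBS, and total cells were counted.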

Mus musculus [10] = assay: Antiinflammatory activity against LPS-induced acute lung injury C57BL/6 mouse model assessed as reduction in TNF-alpha mRNA expression in lungs at 20 mg/kg, ip administered for 3 days and on day 4 treated 1 hr before LPS stimulation and measured after 18 hrs by SYBR green dye based RT-qPCR analysis; assay type: functional, organism-based; settings: time 4.0 day; in short: as §2
Mus musculus [11] = assay: Antiinflammatory activity against LPS-induced acute lung injury C57BL/6 mouse model assessed as reduction in edema of lung tissue at 20 mg/kg, ip administered for 3 days and on day 4 treated 1 hr before LPS stimulation and measured after 18 hrs by H and E staining based microscopic analysis; assay type: functional, organism-based; settings: time 4.0 day; in short: as §4
Mus musculus [12] = assay: as §3, with “reduction in inflammatory cell infiltration” for “improved alveolar structure”; assay type: functional, organism-based; settings: time 4.0 day; in short: as §4
Mus musculus [13] = assay: Antiinflammatory activity against LPS-induced acute lung injury C57BL/6 mouse model assessed as reduction in iNOS mRNA expression in lungs at 10 to 20 mg/kg, ip administered for 3 days and on day 4 treated 1 hr before LPS stimulation and measured after 18 hrs by SYBR green dye based RT-qPCR analysis; assay type: functional, organism-based; settings: dose 10-20 mg/kg, time 4.0 day; in short: as §2
Mus musculus [14] = assay: Antiinflammatory activity against LPS-induced acute lung injury C57BL/6 mouse model assessed as reduction in protein content in BALF at 10 to 20 mg/kg, ip administered for 3 days and on day 4 treated 1 hr before LPS stimulation and measured after 18 hrs by BCA assay; assay type: functional, organism-based; settings: dose 10-20 mg/kg, time 4.0 day
In short: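 In male C57BL/6 mice (n = 6/group; i.p. dosing for 3 days; intratracheal LPS 5 mg/kg 1 h after the day-4 dose; killed at 18 h), lungs were lavaged three times with 1 mL cold PBS. BALF was spun at 800 g, 4 °C, for 10 min, and supernatant protein was measured by BCA assay.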

Mus musculus [15] = assay: In vivo inhibition of MAPK phosphorylation in LPS-induced acute lung injury C57BL/6 mouse model assessed as inhibition of ERK phosphorylation in lungs at 20 mg/kg, ip administered for 3 days and on day 4 treated 1 hr before LPS stimulation and measured after 18 hrs by western blot analysis; assay type: functional, organism-based; settings: time 4.0 day
Mus musculus [16] = assay: In vivo inhibition of MAPK phosphorylation in LPS-induced acute lung injury C57BL/6 mouse model assessed as inhibition of p38 phosphorylation in lungs at 20 mg/kg, ip administered for 3 days and on day 4 treated 1 hr before LPS stimulation and measured after 18 hrs by western blot analysis; assay type: functional, organism-based; settings: time 4.0 day
[17] = biological target: T1, Epidermal growth factor receptor (Homo sapiens, UniProt P00533); assay: Inhibition of EGFR phosphorylation in human HBE cells incubated for 24 hrs by western blot analysis; assay type: cell-based
In short: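 HBE cells were treated with drug for 24 h, washed with cold PBS and lysed on ice for 30 min in buffer with protease and phosphatase inhibitors, then centrifuged at 12000 r/min, 4 °C, for 30 min. Protein was quantified by BCA and separated by SDS-PAGE. Blots were probed overnight at 4 °C with p-EGFR/EGFR antibodies, then secondary antibody (1:2000, 2 h), and detected by chemiluminescence.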

Mus musculus [18] = assay: Antiinflammatory activity against LPS-induced acute lung injury C57BL/6 mouse model assessed as reduction in lung edema by measuring reduction in lung wet/dry ratio at 10 to 20 mg/kg, ip administered for 3 days and on day 4 treated 1 hr before LPS stimulation and measured after 18 hrs; assay type: functional, organism-based; settings: dose 10-20 mg/kg, time 4.0 day
In short: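 Mice (male C57BL/6, n = 6/group) received i.p. saline or compound for 3 days, then intratracheal LPS 5 mg/kg 1 h after the day-4 dose, and were killed 18 h later. Lungs were weighed wet, dried at 60 °C for 48 h to constant weight, and the wet/dry ratio was calculated. Data are mean ± SEM; t-test.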

Mus musculus [19] = assay: Antiinflammatory activity against LPS-induced acute lung injury C57BL/6 mouse model assessed as reduction in IL-6 mRNA expression in lungs at 20 mg/kg, ip administered for 3 days and on day 4 treated 1 hr before LPS stimulation and measured after 18 hrs by SYBR green dye based RT-qPCR analysis; assay type: functional, organism-based; settings: time 4.0 day; in short: as §2
[20] = biological target: T1, Epidermal growth factor receptor; assay: Inhibition of human EGFR using poly(Glu:Tyr)(4:1) as substrate in presence of [gamma33P]ATP by radiometric HotSpot assay
Peritoneal macrophage = assay: Inhibition of LPS-induced NO production in mouse peritoneal macrophages measured after 24 hrs by Griess assay; assay type: functional, cell-based

T1 sequence (P00533 whole entry): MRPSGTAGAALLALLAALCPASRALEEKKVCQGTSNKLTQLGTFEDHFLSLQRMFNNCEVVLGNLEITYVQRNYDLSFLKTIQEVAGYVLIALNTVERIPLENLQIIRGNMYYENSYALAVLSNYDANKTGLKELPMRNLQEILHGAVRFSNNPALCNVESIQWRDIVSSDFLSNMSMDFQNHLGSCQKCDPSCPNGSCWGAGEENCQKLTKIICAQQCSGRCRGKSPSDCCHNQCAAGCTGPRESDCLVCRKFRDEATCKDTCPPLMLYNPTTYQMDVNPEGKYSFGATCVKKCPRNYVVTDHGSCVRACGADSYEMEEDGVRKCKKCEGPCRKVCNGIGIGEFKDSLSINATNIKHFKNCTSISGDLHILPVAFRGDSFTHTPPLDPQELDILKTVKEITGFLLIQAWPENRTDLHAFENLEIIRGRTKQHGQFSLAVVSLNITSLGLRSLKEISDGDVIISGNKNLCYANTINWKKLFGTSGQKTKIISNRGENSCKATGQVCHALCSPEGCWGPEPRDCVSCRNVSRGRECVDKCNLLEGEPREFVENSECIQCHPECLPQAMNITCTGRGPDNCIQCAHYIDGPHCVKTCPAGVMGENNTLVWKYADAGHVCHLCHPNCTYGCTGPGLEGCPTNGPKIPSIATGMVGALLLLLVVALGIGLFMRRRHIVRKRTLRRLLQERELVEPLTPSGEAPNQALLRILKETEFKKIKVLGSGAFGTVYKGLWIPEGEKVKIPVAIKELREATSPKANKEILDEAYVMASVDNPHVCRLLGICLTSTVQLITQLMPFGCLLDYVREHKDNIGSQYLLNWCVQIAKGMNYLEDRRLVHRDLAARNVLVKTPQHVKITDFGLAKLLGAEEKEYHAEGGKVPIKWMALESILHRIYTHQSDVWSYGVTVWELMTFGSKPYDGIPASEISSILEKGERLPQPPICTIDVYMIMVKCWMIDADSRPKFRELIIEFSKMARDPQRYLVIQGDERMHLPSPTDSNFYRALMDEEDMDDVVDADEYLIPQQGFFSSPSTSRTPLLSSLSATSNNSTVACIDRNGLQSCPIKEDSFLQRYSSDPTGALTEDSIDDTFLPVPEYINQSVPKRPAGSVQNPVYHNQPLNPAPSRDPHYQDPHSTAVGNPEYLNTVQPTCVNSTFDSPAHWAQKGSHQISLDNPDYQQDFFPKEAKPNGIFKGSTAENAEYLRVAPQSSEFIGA

Structure (SMILES) | Activity (HBE [1]) | Activity (HBE [2]) | Activity [3] | inhibition at 5 µM [6] | other results
COc1cc(N(C)CCN(C)C)c(NC(=O)CN=[N+]=[N-])cc1Nc1nccc(-c2cn(C)c3ccccc23)n1 | Active | Active | Non-Toxic |  | 
COc1cc(N2CCCCC2)c(N)cc1Nc1nccc(-c2cn(C)c3ccccc23)n1.Cl | Active | Active | Non-Toxic |  | 
COc1cc(N(C)CCN(C)C)c([N+](=O)[O-])cc1Nc1nccc(-c2cn(C)c3ccccc23)n1 | Active | Active |  |  | viability at 10 µM [4]: < 70%
CCCCN(CCCC)c1cc(OC)c(Nc2nccc(-c3cn(C)c4ccccc34)n2)cc1N.Cl | Active | Active | Non-Toxic |  | 
COc1cc(N2CCCCCC2)c(N)cc1Nc1nccc(-c2cn(C)c3ccccc23)n1.Cl | Active | Active | Non-Toxic |  | 
COc1cc(N2CCN(C)CC2)c(N)cc1Nc1nccc(-c2cn(C)c3ccccc23)n1 |  |  |  | 65% | inhibition at 5 µM [5]: 62%; viability at 10 µM [4]: < 70%
COc1cc(N(C)CCN(C)C)c(N)cc1Nc1nccc(-c2cn(C)c3ccccc23)n1.Cl |  |  | Non-Toxic | 72% | Activity (Mus musculus [7]): Active; Activity (Mus musculus [8]): Active; inhibition at 5 µM [5]: 62%; Activity (Mus musculus [9]): Active; Activity (Mus musculus [10]): Active; Activity (Mus musculus [11]): Active; Activity (Mus musculus [12]): Active; Activity (Mus musculus [13]): Active; Activity (Mus musculus [14]): Active; inhibition (Mus musculus [15]): Active; inhibition (Mus musculus [16]): Active; inhibition [17]: Active; Activity (Mus musculus [18]): Active; Activity (Mus musculus [19]): Active
COc1ccc2c(c1)c(CC(=O)O)c(C)n2C(=O)c1ccc(Cl)cc1 [INDOMETHACIN] | Active | Active | Non-Toxic |  | 
COc1cc(N(C)CCN(C)C)c(NC(=O)CCCN=[N+]=[N-])cc1Nc1nccc(-c2cn(C)c3ccccc23)n1 | Active |  | Non-Toxic | 88% | 
COc1cc(N2CCOCC2)c(N)cc1Nc1nccc(-c2cn(C)c3ccccc23)n1.Cl | Active | Active | Non-Toxic |  | 
COc1cc(F)c(N)cc1Nc1nccc(-c2cn(C)c3ccccc23)n1 |  |  | Non-Toxic | 49% | inhibition at 5 µM [5]: 63%; inhibition [17]: Active
COc1cc(N2CCCC2)c(N)cc1Nc1nccc(-c2cn(C)c3ccccc23)n1.Cl |  |  | Non-Toxic | 65% | inhibition at 5 µM [5]: 62%; inhibition [17]: Active
O=C(Nc1cncnc1Oc1cccc(C(F)(F)F)c1)c1ccc(F)cc1 |  |  |  |  | IC50 [20]: 2.98 µM; IC50 (Peritoneal macrophage): 20.8 µM
CCN(CC)c1cc(OC)c(Nc2nccc(-c3cn(C)c4ccccc34)n2)cc1N.Cl | Active | Active | Non-Toxic |  | 
